According to ChEMBL document CHEMBL1149202, “N-Aryl-gamma-lactams as integrin alphavbeta3 antagonists” (Bioorg Med Chem Lett, 2004):

Key:
Integrin alpha-V/beta-3 = Integrin alpha-V/beta-3 (Homo sapiens, UniProt P05106+P06756); experiment: Binding affinity towards vitronectin receptor (AlphaV-beta3 integrin).; assay type: protein-complex assay
Outline: (§1)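 Purified integrin (αvβ3; αIIbβ3) was bead-coupled overnight at 4 °C. Competitive electrochemiluminescent binding used Ru-labelled vitronectin for αvβ3 and Ru-labelled fibrinogen for αIIbβ3, in pH 7.5 Tris buffer with Ca2+, Mg2+, Mn2+, 1% BSA and 0.05% Tween-20, for 2 h at 25 °C. DMSO serial dilutions were used. Nonspecific binding was taken with excess unlabelled ligand or 5 mM EDTA. Ki came from a four-parameter fit, SD of ≥2 determinations.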

[1] = molecular target: Integrin alpha-IIb/beta-3 (Homo sapiens, UniProt P05106+P08514); experiment: Affinity for alphaIIb-beta3 integrin; assay type: protein-complex assay; outline: as §1
Integrin alpha-IIb/beta-3, sequence (P05106 27-788 limits assumed): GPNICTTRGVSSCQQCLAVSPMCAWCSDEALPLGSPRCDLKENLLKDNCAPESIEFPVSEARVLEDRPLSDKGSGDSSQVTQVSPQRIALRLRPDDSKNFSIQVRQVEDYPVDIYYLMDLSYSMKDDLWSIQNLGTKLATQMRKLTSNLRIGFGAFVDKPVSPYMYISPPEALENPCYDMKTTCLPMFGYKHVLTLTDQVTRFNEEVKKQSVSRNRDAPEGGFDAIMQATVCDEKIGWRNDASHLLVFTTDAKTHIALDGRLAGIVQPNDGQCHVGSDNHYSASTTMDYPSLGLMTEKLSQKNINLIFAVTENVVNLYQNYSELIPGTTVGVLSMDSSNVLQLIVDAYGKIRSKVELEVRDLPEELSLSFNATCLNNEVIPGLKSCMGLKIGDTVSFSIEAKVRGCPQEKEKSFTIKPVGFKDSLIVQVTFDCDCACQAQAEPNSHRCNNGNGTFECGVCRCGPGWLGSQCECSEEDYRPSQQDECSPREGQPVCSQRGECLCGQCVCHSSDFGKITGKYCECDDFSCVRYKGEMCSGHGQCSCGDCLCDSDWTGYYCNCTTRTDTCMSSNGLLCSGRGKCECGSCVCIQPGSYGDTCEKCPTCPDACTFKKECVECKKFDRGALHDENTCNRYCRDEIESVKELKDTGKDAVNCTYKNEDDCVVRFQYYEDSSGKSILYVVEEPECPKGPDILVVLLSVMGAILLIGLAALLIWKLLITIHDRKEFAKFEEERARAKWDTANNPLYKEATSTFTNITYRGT
Integrin alpha-IIb/beta-3, sequence (P08514 32-887 limits assumed): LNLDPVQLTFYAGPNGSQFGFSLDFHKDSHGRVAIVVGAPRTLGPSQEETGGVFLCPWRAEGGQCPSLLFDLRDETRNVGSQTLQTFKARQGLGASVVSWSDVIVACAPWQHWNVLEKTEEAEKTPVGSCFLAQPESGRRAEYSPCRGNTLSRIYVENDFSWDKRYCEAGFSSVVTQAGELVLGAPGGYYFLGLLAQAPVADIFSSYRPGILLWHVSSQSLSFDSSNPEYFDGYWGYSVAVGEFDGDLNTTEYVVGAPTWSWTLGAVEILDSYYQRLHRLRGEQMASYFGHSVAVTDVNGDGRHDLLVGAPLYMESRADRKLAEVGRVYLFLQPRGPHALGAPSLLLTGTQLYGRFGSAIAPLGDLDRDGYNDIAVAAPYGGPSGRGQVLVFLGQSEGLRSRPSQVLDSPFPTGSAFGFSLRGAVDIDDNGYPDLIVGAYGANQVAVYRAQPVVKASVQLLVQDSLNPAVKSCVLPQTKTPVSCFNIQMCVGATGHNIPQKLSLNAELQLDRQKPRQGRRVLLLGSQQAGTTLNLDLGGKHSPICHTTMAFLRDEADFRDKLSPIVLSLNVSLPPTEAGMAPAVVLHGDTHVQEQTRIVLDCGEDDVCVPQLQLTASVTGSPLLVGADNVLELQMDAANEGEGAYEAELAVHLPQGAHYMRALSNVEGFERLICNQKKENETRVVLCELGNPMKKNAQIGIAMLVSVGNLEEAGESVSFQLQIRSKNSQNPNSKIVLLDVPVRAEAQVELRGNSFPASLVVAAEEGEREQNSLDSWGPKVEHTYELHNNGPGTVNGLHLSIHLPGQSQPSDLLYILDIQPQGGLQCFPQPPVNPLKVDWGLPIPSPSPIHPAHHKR
Integrin alpha-IIb/beta-3, sequence (P08514 891-1039 limits assumed): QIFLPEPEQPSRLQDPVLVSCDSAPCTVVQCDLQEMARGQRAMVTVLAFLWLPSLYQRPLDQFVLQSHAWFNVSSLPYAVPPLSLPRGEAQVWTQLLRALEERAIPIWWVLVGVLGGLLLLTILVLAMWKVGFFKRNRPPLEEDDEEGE

Integrin alpha-V/beta-3, sequence (P05106 27-788 limits assumed): as the sequence (P05106 27-788 limits assumed) above
Integrin alpha-V/beta-3, sequence (P06756 31-889 limits assumed): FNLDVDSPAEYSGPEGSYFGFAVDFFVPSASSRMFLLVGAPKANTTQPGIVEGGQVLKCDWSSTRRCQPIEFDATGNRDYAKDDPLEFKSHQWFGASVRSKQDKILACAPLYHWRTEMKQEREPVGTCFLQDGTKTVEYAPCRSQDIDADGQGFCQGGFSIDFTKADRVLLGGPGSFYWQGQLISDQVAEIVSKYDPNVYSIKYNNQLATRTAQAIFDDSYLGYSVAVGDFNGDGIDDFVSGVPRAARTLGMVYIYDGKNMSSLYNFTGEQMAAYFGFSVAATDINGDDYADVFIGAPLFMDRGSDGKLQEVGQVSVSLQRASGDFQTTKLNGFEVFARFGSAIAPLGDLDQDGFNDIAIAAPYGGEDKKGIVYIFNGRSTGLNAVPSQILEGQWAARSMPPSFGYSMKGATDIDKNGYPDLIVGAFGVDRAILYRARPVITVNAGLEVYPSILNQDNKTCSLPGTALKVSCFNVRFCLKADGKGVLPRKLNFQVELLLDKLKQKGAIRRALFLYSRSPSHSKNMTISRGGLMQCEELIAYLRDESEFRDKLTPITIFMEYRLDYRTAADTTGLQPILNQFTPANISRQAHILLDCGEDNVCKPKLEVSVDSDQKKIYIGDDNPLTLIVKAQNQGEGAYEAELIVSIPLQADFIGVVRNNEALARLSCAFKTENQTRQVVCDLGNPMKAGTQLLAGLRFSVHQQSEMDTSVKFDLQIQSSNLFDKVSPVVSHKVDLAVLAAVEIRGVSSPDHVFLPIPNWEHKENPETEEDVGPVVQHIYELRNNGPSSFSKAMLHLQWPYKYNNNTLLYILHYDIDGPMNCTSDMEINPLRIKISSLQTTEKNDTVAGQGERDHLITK
Integrin alpha-V/beta-3, sequence (P06756 891-1048 limits assumed): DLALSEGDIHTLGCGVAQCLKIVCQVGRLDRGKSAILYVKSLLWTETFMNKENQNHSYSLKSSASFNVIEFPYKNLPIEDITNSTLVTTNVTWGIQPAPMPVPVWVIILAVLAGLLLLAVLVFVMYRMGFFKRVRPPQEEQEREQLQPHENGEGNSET

Ki (Integrin alpha-V/beta-3) [nM]	Ki [1] [nM]	SMILES
> 1000	> 25000	O=C(O)C[C@@H](NC(=O)[C@H]1CC(=O)N(c2cccc(NC(=O)NCc3ccccc3)c2)C1)c1cccc(F)c1
2.4		O=C(O)CC(NC(=O)C1CC(=O)N(c2cccc(NC(=O)NCc3ccccc3)c2)C1)c1ccc2c(c1)OCO2 (stereo not drawn)
16.6		N=C(N)Nc1cccc(N2CC(C(=O)NC(CC(=O)O)c3cccnc3)CC2=O)c1 (stereo not drawn)
11.1		O=C(O)CC(NC(=O)C1CC(=O)N(c2cccc(NC(=O)NCc3ccccc3)c2)C1)c1cccc(F)c1 (stereo not drawn)
154	> 25000	O=C(O)C[C@@H](NC(=O)[C@@H]1CC(=O)N(c2cccc(NC(=O)NCc3ccccc3)c2)C1)c1cccc(F)c1
0.7		O=C(O)CC(NC(=O)C1CC(=O)N(c2cccc(NC3=NCCCN3)c2)C1)c1ccc2c(c1)OCO2 (stereo not drawn)
10.4		O=C(O)CC(NC(=O)C1CC(=O)N(c2cccc(NC(=O)NCc3ccccc3)c2)C1)c1cccnc1 (stereo not drawn)
70.9		O=C(O)CC(NC(=O)C1CC(=O)N(c2cccc(NC(=O)NCc3ccccc3)c2)C1)c1ccccc1 (stereo not drawn)
0.5		O=C(O)CC(NC(=O)C1CC(=O)N(c2cc(NC3=NCCCN3)ccc2F)C1)c1ccc2c(c1)OCO2 (stereo not drawn)
2.9		NC(N)=Nc1ccc(F)c(N2CC(C(=O)NC(CC(=O)O)c3cccnc3)CC2=O)c1 (stereo not drawn)
> 1000	> 25000	O=C(O)C[C@H](NC(=O)[C@H]1CC(=O)N(c2cccc(NC(=O)NCc3ccccc3)c2)C1)c1cccc(F)c1
0.1	2100	O=C(O)C[C@H](NC(=O)[C@@H]1CC(=O)N(c2cccc(NC3=NCCCN3)c2)C1)c1ccc2c(c1)OCO2
1.4		O=C(O)CC(NC(=O)C1CC(=O)N(c2cccc(NC3=NCCCN3)c2)C1)c1cccnc1 (stereo not drawn)
52.7		NC(N)=Nc1ccc(Cl)c(N2CC(C(=O)NC(CC(=O)O)c3cccnc3)CC2=O)c1 (stereo not drawn)
10	> 25000	O=C(O)C[C@H](NC(=O)[C@@H]1CC(=O)N(c2cccc(NC(=O)NCc3ccccc3)c2)C1)c1cccc(F)c1
7.3	> 25000	O=C(O)C[C@@H](NC(=O)[C@@H]1CC(=O)N(c2cccc(NC3=NCCCN3)c2)C1)c1ccc2c(c1)OCO2
5.1		O=C(O)CC(NC(=O)C1CC(=O)N(c2cccc(NC3=NCCN3)c2)C1)c1cccnc1 (stereo not drawn)
